Measured values as given in paper PMC3697071 (Natural product communications, 2010).
In brackets after ≈: the same amount, converted by molar mass.

What was measured:
[1] = system: Leishmania donovani promastigotes; test: Antileishmanial assay; assay type: cell-based; details: 72 h; for L. donovani IC50 / L. donovani IC90: promastigotes; for IC50 / IC90: Leishmania donovani; for IC50: read-out: L. donovani IC50; for IC90: read-out: L. donovani IC90
[2] = system: P. falciparum D6 (chloroquine-sensitive, Sierra Leone); test: Antimalarial/parasite LDH assay, D6 clone; assay type: cell-based, Plasmodium falciparum; details: for P. falciparum D6 IC50: chloroquine-sensitive clone D6; for IC50: Plasmodium falciparum, D6, read-out: P. falciparum D6 IC50
[3] = system: Pseudomonas aeruginosa ATCC 27853; test: Antimicrobial assay; assay type: cell-based; details: for P. aureginosa IC50: first value of IC50/MIC; for IC50: ATCC27853, read-out: P. aureginosa IC50
Procedure, shortened: (§1)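 Modified CLSI broth susceptibility method. Ciprofloxacin drug control in each assay. […] MIC is the lowest test concentration allowing no detectable growth.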

[4] = system: Candida glabrata ATCC 90030; test: Antimicrobial assay; assay type: cell-based; details: for C. glabrata IC50: first value of IC50/MIC
[5] = system: Mycobacterium intracellulare ATCC 23068; test: Antimicrobial assay; assay type: cell-based; details: for M. intracellulare IC50: first value of IC50/MIC; for IC50: ATCC23068, read-out: M. intracellulare IC50; for M. intracellulare MIC: second value of IC50/MIC
Procedure, shortened: as §1

[6] = system: Cryptococcus neoformans ATCC 90113; test: Antimicrobial assay; assay type: cell-based; details: for C. neoformans IC50: first value of IC50/MIC; for C. neoformans MIC: second value of IC50/MIC; for IC50 / MIC: Cryptococcus neoformans; for IC50: ATCC90113, read-out: C. neoformans IC50; for MIC: ATCC90113, read-out: C. neoformans MIC
[7] = system: Candida albicans ATCC 90028; test: Antimicrobial assay; assay type: cell-based; details: for C. albicans IC50: first value of IC50/MIC; for IC50: Candida albicans, ATCC90028, read-out: C. albicans IC50
[8] = system: methicillin-resistant S. aureus ATCC 43300 (MRS); test: Antimicrobial assay; assay type: cell-based, Staphylococcus aureus; details: for MRS IC50 / MRS MIC: methicillin-resistant S. aureus; for MRS IC50: first value of IC50/MIC; for MRS MIC: second value of IC50/MIC; for IC50 / MIC: Staphylococcus aureus; for IC50: ATCC43300, read-out: MRS IC50; for MIC: ATCC43300, read-out: MRS MIC
Procedure, shortened: as §1

[9] = system: Staphylococcus aureus ATCC 29213; test: Antimicrobial assay; assay type: cell-based; details: for S. aureus IC50: first value of IC50/MIC; for S. aureus MIC: second value of IC50/MIC; for IC50 / MIC: Staphylococcus aureus; for IC50: ATCC29213, read-out: S. aureus IC50; for MIC: ATCC29213, read-out: S. aureus MIC
Procedure, shortened: as §1

[10] = system: P. falciparum W2 (chloroquine-resistant, Indochina); test: Antimalarial/parasite LDH assay, W2 clone; assay type: cell-based, Plasmodium falciparum; details: for P. falciparum W2 IC50: chloroquine-resistant clone W2; for IC50: Plasmodium falciparum, W2, read-out: P. falciparum W2 IC50
[11] = system: Escherichia coli ATCC 35218; test: Antimicrobial assay; assay type: cell-based; details: for E. coli IC50: first value of IC50/MIC; for IC50: ATCC35218, read-out: E. coli IC50
Procedure, shortened: as §1

Candida krusei ATCC 6258 = test: Antimicrobial assay; assay type: cell-based; details: for C. krusei IC50: first value of IC50/MIC; for C. krusei MIC: second value of IC50/MIC
[12] = system: Aspergillus fumigatus ATCC 90906; test: Antimicrobial assay; assay type: cell-based; details: for A. fumigatus IC50: first value of IC50/MIC; for IC50: Aspergillus fumigatus, ATCC90906, read-out: A. fumigatus IC50; for A. fumigatus MIC: second value of IC50/MIC
Plasmodium falciparum = test: Antimalarial/parasite LDH assay, strains not distinguished in text; assay type: cell-based; details: for IC50: Plasmodium falciparum, read-out: antiplasmodial IC50; for antimalarial activity against Plasmodium falciparum: result in words
Procedure, shortened: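 Colorimetric assay of parasite lactate dehydrogenase (pLDH) activity in P. falciparum cultures, run in 96-well format on two strains: Sierra Leone D6 (chloroquine-sensitive) and Indochina W2 (chloroquine-resistant). DMSO served as vehicle control, with artemisinin and chloroquine as drug controls.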

[13] = system: monkey kidney fibroblasts (VERO); test: Cytotoxicity assay; assay type: cell-based; details: VERO cells; max dose […] for pure compounds

| Structure (SMILES) | P. aureginosa IC50 [3] | C. glabrata IC50 [4] | M. intracellulare IC50 [5] | C. neoformans IC50 [6] | C. albicans IC50 [7] | MRS IC50 [8] | MRS MIC [8] [µg/mL] | S. aureus IC50 [9] | S. aureus MIC [9] [µg/mL] | E. coli IC50 [11] | C. krusei IC50 (Candida krusei ATCC 6258) | A. fumigatus IC50 [12] | IC50 [1] [µg/mL] | IC90 [1] [µg/mL] | IC50 [2] [µg/mL] | IC50 ([3]; Pseudomonas aeruginosa) [µg/mL] | IC50 ([5]; Mycobacterium intracellulare) [µg/mL] | IC50 [7] [µg/mL] | IC50 [8] [µg/mL] | IC50 [10] [µg/mL] | other results |
| --- | --- | --- | --- | --- | --- | --- | --- | --- | --- | --- | --- | --- | --- | --- | --- | --- | --- | --- | --- | --- | --- |
| CC(CO)c1cc2c(c(O)c1O)[C@@]1(C)CCCC(C)(C)C1=C(O)C2=O (stereo partly drawn) [Compound 8, 6,11,12,16-tetrahydroxy-5,8,11,13-abietatetra-en-7-one] | −/− (=Not Active) | 14.9 µg/mL | −/− (=Not Active) | 5.9 µg/mL | −/− (- =Not Active) | 8.44 µg/mL | 20 | 6.8 µg/mL | 20 | −/− (=Not Active) | 14.5 µg/mL | −/− (- =Not Active) |  |  |  |  |  |  |  |  | L. donovani IC50 [1]: 12 µg/mL; L. donovani IC90 [1]: 22 µg/mL; P. falciparum D6 IC50 [2]: 3.0 µg/mL; C. glabrata MIC ([4]; second value of IC50/MIC): 20 µg/mL; C. neoformans MIC [6]: 20 µg/mL; P. falciparum W2 IC50 [10]: 4.8 µg/mL; C. krusei MIC (Candida krusei ATCC 6258): 20 µg/mL |
| CC(C)c1cc2c(cc1O)[C@@]1(C)CCCC(C)(C)[C@@H]1CC2 [Compound 6, ferruginol] |  |  |  |  |  |  | 2.5 |  | 2.5 to 5 |  |  |  | 4 (≈ 14 µM) | 13 (≈ 45.4 µM) | > 4.76 | > 20 | 14.5 (≈ 50.6 µM) | > 20 | 0.96 (≈ 3.35 µM) | > 4.76 | M. intracellulare MIC [5]: −; IC50 [6]: > 20 µg/mL; MIC [8]: 2.5 µg/mL (≈ 8.73 µM); IC50 [9]: 1.33 µg/mL (≈ 4.64 µM); MIC [9]: 2.5 µg/mL (≈ 8.73 µM); IC50 ([11]; Escherichia coli): > 20 µg/mL; IC50 [12]: > 20 µg/mL |
| C[C@@H]1[C@H](O)[C@@H](C)/C=C/C=C/C=C/C=C/C=C/C=C/C=C/[C@H](O[C@@H]2O[C@H](C)[C@@H](O)[C@H](N)[C@@H]2O)C[C@@H]2O[C@](O)(C[C@@H](O)C[C@@H](O)[C@H](O)CC[C@@H](O)C[C@@H](O)CC(=O)O[C@H]1C)C[C@H](O)[C@H]2C(=O)O [Amphotericin B, reference compound] |  |  |  |  |  |  |  |  |  |  |  |  | 0.13 (≈ 0.141 µM) | 0.3 (≈ 0.325 µM) |  |  |  | 0.43 (≈ 0.465 µM) |  |  | MIC [6]: 1.25 µg/mL (≈ 1.35 µM); IC50 [12]: 1.29 µg/mL (≈ 1.4 µM) |
| CC(C)C1=CC2=CC(=O)[C@H]3C(C)(C)CCC[C@]3(C)C2=C(O)C1=O [Compound 3, taxodione] |  |  |  |  |  |  | 2.5 |  | 2.5 to 5 |  |  |  | 0.08 (≈ 0.254 µM) | 0.21 (≈ 0.668 µM) | 1.2 (≈ 3.82 µM) | > 20 | 11.9 (≈ 37.8 µM) | 12.5 (≈ 39.8 µM) | 1.47 (≈ 4.68 µM) | 1.2 (≈ 3.82 µM) | M. intracellulare MIC [5]: −; IC50 [6]: 0.58 µg/mL (≈ 1.84 µM); MIC [6]: 1.25 µg/mL (≈ 3.98 µM); C. neoformans MIC [6]: 1.25 µg/mL; C. albicans MIC ([7]; second value of IC50/MIC): −; MIC [8]: 2.5 µg/mL (≈ 7.95 µM); IC50 [9]: 1.35 µg/mL (≈ 4.29 µM); MIC [9]: 5 µg/mL (≈ 15.9 µM); IC50 ([11]; Escherichia coli): > 20 µg/mL; C. krusei MIC (Candida krusei ATCC 6258): −; IC50 [12]: 8.9 µg/mL (≈ 28.3 µM); A. fumigatus MIC [12]: −; IC50 (Plasmodium falciparum): 1.2 to 4.8 µg/mL (≈ 3.82 to 15.3 µM); antimalarial activity against Plasmodium falciparum (Plasmodium falciparum): weak antimalarial activity |
| CC1=C(C)C2=CC(=O)c3c(O)c4c(c(O)c3[C@@]2(C)CC1)O[C@@H](C)C4 [Compound 9, uncinatone] | −/− (=Not Active) | −/− (- =Not Active) | −/− (=Not Active) | −/− (- =Not Active) | −/− (- =Not Active) | −/− (=Not Active) |  | −/− (=Not Active) |  | −/− (=Not Active) | −/− (- =Not Active) | −/− (- =Not Active) |  |  |  |  |  |  |  |  | L. donovani IC50 [1]: 0.2 µg/mL; L. donovani IC90 [1]: 0.9 µg/mL; antimalarial activity against Plasmodium falciparum (Plasmodium falciparum): inactive |
| CCN(CC)CCCC(C)Nc1ccnc2cc(Cl)ccc12 (stereo not drawn) [Chloroquine, reference compound] |  |  |  |  |  |  |  |  |  |  |  |  |  |  | < 0.026 |  |  |  |  | 0.14 (≈ 0.438 µM) |  |
| N=C(N)c1ccc(OCCCCCOc2ccc(C(=N)N)cc2)cc1 [Pentamidine, reference compound] |  |  |  |  |  |  |  |  |  |  |  |  | 1.4 (≈ 4.11 µM) | 6 (≈ 17.6 µM) |  |  |  |  |  |  |  |
| O=C(O)c1cn(C2CC2)c2cc(N3CCNCC3)c(F)cc2c1=O [Ciprofloxacin, reference compound] |  |  |  |  |  |  |  |  |  |  |  |  |  |  |  | 0.06 (≈ 0.181 µM) | 0.3 (≈ 0.905 µM) |  | 0.08 (≈ 0.241 µM) |  | MIC ([3]; Pseudomonas aeruginosa, ATCC27853, read-out: P. aureginosa MIC): 0.25 µg/mL (≈ 0.754 µM); MIC ([5]; Mycobacterium intracellulare, ATCC23068, read-out: M. intracellulare MIC): 1 µg/mL (≈ 3.02 µM); MIC [8]: 0.25 µg/mL (≈ 0.754 µM); IC50 [9]: 0.1 µg/mL (≈ 0.302 µM); MIC [9]: 0.25 µg/mL (≈ 0.754 µM); IC50 ([11]; Escherichia coli): 0.004 µg/mL (≈ 0.0121 µM); MIC ([11]; Escherichia coli, ATCC35218, read-out: E. coli MIC): 0.008 µg/mL (≈ 0.0241 µM) |
| CC(C)C1=C(O)C(=O)C2=C(CC[C@H]3C(C)(C)CCC[C@]23C)C1=O [Compound 2, royleanone] |  |  |  |  |  |  |  |  |  |  |  |  |  |  | > 4.76 | > 20 | > 20 | > 20 | > 20 | > 4.76 | IC50 [6]: > 20 µg/mL; IC50 [9]: > 20 µg/mL; IC50 ([11]; Escherichia coli): > 20 µg/mL; IC50 [12]: > 20 µg/mL |
| CC(C)c1cc2c(c(O)c1O)[C@@]1(C)CCCC(C)(C)C1=C(O)C2=O [Compound 7, 6-hydroxysalvinolone] | −/− (=Not Active) | −/− (- =Not Active) | −/− (=Not Active) | 0.96 µg/mL | −/− (- =Not Active) | 1.56 µg/mL | 2.5 | 1.75 µg/mL | 5 | −/− (=Not Active) | −/− (- =Not Active) | 11.2 µg/mL |  |  |  |  |  |  |  |  | VERO TC50 [13]: 4.5 µg/mL; L. donovani IC50 [1]: 3.2 µg/mL; L. donovani IC90 [1]: 6.5 µg/mL; P. falciparum D6 IC50 [2]: 1.8 µg/mL; C. neoformans MIC [6]: 2.5 µg/mL; P. falciparum W2 IC50 [10]: 2.5 µg/mL; A. fumigatus MIC [12]: −; antimalarial activity against Plasmodium falciparum (Plasmodium falciparum): weak antimalarial activity |
| C[C@@H]1CC[C@H]2[C@@H](C)C(=O)O[C@@H]3O[C@@]4(C)CC[C@@H]1[C@]32OO4 [Artemisinin, reference compound] |  |  |  |  |  |  |  |  |  |  |  |  |  |  | < 0.026 |  |  |  |  | < 0.026 | IC50 (Plasmodium falciparum): < 0.026 µg/mL |
| CC(C)c1cc2c(c(O)c1OC1OCC(O)C(O)C1O)C1(C)CCCC(C)(C)C1CC2 (stereo not drawn) [Compound 10, 11-hydroxy-8,11,13-abietatriene-12-O-β-xylopyranoside] | −/− (=Not Active) | −/− (- =Not Active) | −/− (=Not Active) | −/− (- =Not Active) | −/− (- =Not Active) | −/− (=Not Active) |  | −/− (=Not Active) |  | −/− (=Not Active) | −/− (- =Not Active) | −/− (- =Not Active) |  |  |  |  |  |  |  |  |  |
